Data from ChEMBL document CHEMBL1139997, “Structural basis for the activity of the RSK-specific inhibitor, SL0101” (Bioorg Med Chem, 2007).
The source made the active and inactive calls. The calls are words filed in the database; no cut-off is given here.

Columns and labels:
[1] = tested on: MCF7; assay: Antiproliferative activity against human MCF7 cells at 15 uM; assay type: functional
Method in brief: (§1)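 MCF-7 or MCF-10A cells were seeded at 5000 per well in ATCC-recommended medium. After 24 h the medium was replaced with medium containing compound or vehicle. Viability was read 48 h later by luminescent cell-viability reagent. Results are fold proliferation as % of vehicle-treated cells, mean of n = 2 in quadruplicate ± SD. EC50 was obtained by best-fit curve analysis.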

[2] = Inhibition of RSK expressed in SF9 cells at 10 uM; details: Homo sapiens
[3] = Antiproliferative activity against human MCF10A cells at 15 uM; assay type: cell-based; details: mcf-10a; method in brief: as §1
[4] = tested on: MCF7; assay: Antiproliferative activity against human MCF7 cells at 100 uM after 48 hrs; assay type: functional; method in brief: as §1
[5] = Inhibition of RSK expressed in SF9 cells; set-up: species or system Homo sapiens
[6] = Antiproliferative activity against human MCF10A cells up to 200 uM after 48 hrs; assay type: cell-based; details: mcf-10a; method in brief: as §1
[7] = tested on: MCF7; assay: Antiproliferative activity against human MCF7 cells at >100 uM after 48 hrs; assay type: functional, cell-based; method in brief: as §1
[8] = organism: Homo sapiens; assay: Inhibition of RSK activity at 75 uM
[9] = tested on: MCF7; assay: Antiproliferative activity against human MCF7 cells at 75 uM after 48 hrs; assay type: functional, cell-based; method in brief: as §1
[10] = Growth inhibition of human MCF10A cells at 75 uM 48 hrs; assay type: cell-based, MCF-10A; method in brief: as §1
[11] = tested on: MCF7; assay: Inhibition of RSK mediated mitogen-induced p140 phosphorylation in MCF7 cells pretreated at 75 uM; assay type: cell-based; details: Homo sapiens
Method in brief: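 MCF-7 cells were seeded at 3×10^5 per well and serum-starved 24 h. They were pre-incubated with inhibitor or vehicle (2 h per legend; methods state 4 h), then given 500 nM PMA or vehicle for 20 min. Cells were lysed in boiling SDS buffer without DTT, and lysates were normalized for total protein before immunoblotting for phospho-p140.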

[12] = tested on: MCF7; assay: Antiproliferative activity against human MCF7 cells after 48 hrs; assay type: functional, cell-based; method in brief: as §1

## CC(=O)Oc1ccc(-c2oc3cc(OC(C)=O)cc(OC(C)=O)c3c(=O)c2O[C@@H]2O[C@@H](C)[C@H](OC(C)=O)[C@@H](OC(C)=O)[C@H]2OC(C)=O)cc1
[1]
  Activity: 50%
[2]
  inhibition: 50%
[3]
  Activity: Not Active

## CC(=O)O[C@@H]1[C@@H](OC(C)=O)[C@@H](O)[C@H](Oc2c(-c3ccc(O)cc3)oc3cc(O)ccc3c2=O)O[C@H]1C
[4]
  Activity: 50%
[5]
  IC50: 24.6 µM

## CC(=O)O[C@@H]1[C@@H](OC(C)=O)[C@@H](O)[C@H](Oc2c(-c3ccc(O)cc3)oc3cc(O)cc(O)c3c2=O)O[C@H]1C
[6]
  Activity: Not Active
[7]
  Activity: Active

## CC(=O)O[C@@H]1[C@@H](OC(C)=O)[C@@H](O)[C@H](Oc2c(-c3ccc(O)cc3)oc3cccc(O)c3c2=O)O[C@H]1C
[8]
  Activity: Active
[9]
  Activity: Active
[10]
  inhibition at 48 h, 75 µM: 25%
[5]
  IC50: 1.56 µM
[11]
  Activity: Active

## CCO[C@@H]1[C@@H](OCC)[C@@H](O)[C@H](Oc2c(-c3ccc(O)cc3)oc3cc(O)cc(O)c3c2=O)O[C@H]1C
[5]
  IC50: 0.129 µM

## CC(=O)O[C@@H]1[C@@H](OC(C)=O)[C@@H](O)[C@H](Oc2c(-c3ccccc3)oc3cccc(O)c3c2=O)O[C@H]1C
[8]
  Activity: Active
[9]
  Activity: Active
[10]
  inhibition at 48 h, 75 µM: 25%
[5]
  IC50: 13.2 µM
[11]
  inhibition: 50%

## COc1ccc(-c2oc3cc(OC)cc(OC)c3c(=O)c2O[C@@H]2O[C@@H](C)[C@H](OC(C)=O)[C@@H](OC(C)=O)[C@H]2O)cc1
[5]; Homo sapiens
  Activity: inactive

## C[C@@H]1O[C@@H](Oc2c(-c3ccc(O)cc3)oc3cc(O)cc(O)c3c2=O)[C@H](O)[C@H](O)[C@H]1O [AFZELIN]
[5]
  IC50: 4.37 µM
[12]
  Activity: inactive
